Measurements from PMC6896334 (Cell reports, 2019).

Tests used:
ID1 [1] = molecular target: T1, ID1 (Homo sapiens, UniProt P41134); experiment: Western blot for ID1 in HUVECs; format: cell-based; conditions: 0–40 μM, 24 h
T1 sequence (P41134 1-155): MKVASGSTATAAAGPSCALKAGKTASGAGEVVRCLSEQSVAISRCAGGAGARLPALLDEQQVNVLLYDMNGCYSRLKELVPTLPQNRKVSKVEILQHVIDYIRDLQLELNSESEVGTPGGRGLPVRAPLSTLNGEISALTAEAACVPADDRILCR
How it was run: (§1)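 HUVECs treated with 0–40 µM test compound for 24 h. Whole-cell lysates were immunoblotted for the target protein. Infrared band intensities were blank-subtracted and normalised to tubulin.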

Cyclin D1 = experiment: Western blot for Cyclin D1 in HUVECs; format: cell-based, human; conditions: 0–40 μM, 24 h
How it was run: as §1

[2] = Concentration of AGX51 in the eyes after i.p. dosing; format: in vivo, mouse
How it was run: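 Test compound given i.p. at 30 mg/kg. Eyes were dissected at time points over 24 h, extracted, and compound content per eye measured by mass spectrometry.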

E47 = molecular target: T2, E47 (Homo sapiens, UniProt P15923); experiment: Circular dichroism; format: binding; conditions: AGX51 0, 10, 20, 50 μM
T2 sequence (P15923 1-651 isoform P15923-2): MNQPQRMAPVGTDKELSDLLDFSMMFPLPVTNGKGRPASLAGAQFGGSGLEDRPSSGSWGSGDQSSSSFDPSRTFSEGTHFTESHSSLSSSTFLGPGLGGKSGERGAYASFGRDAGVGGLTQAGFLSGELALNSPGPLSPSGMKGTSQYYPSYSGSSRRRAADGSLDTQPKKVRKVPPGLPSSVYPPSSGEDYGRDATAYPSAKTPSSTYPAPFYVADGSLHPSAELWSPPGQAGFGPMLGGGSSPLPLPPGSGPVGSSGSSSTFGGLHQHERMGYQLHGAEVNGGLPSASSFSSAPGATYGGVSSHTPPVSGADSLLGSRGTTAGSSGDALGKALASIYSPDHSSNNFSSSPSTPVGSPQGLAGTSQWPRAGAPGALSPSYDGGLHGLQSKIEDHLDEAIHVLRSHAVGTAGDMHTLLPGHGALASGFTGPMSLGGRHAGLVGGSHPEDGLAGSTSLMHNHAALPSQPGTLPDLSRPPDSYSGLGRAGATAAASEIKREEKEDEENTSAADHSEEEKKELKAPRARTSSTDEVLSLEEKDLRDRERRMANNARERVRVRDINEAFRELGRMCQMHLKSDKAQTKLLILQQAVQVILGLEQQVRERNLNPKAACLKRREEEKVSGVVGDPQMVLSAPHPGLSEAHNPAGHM

Id3 = molecular target: T3, Id3 (Mus musculus, UniProt P41133); experiment: Circular dichroism; format: binding
T3 sequence (P41133 1-119): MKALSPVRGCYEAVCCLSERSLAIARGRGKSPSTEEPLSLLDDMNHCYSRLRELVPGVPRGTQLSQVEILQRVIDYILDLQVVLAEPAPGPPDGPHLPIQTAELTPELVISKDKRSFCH

E protein binding = experiment: EMSA on whole cell lysates from HCT116 cells; format: cell-based, human; conditions: HCT116, 40 μM, 24 h
HCT116 cells = experiment: HCT116 cell cycle analysis; format: cell-based, human; conditions: HCT116, 40 μM, 4-24 hours
How it was run: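 Cells exposed to test compound or DMSO, then trypsinised, PBS-washed and fixed in 70% ethanol at −20°C. After centrifugation and PBS wash, cells were stained in PI/RNase buffer for 15 min at room temperature. DNA content was analysed by flow cytometry.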

Id1 [3] = molecular target: T4, Id1 (Mus musculus, UniProt P20067); experiment: Circular dichroism; format: binding; conditions: AGX51 0–50 μM; AGXA 0–110 μM in DMSO
T4 sequence (P20067 1-148 isoform P20067-2): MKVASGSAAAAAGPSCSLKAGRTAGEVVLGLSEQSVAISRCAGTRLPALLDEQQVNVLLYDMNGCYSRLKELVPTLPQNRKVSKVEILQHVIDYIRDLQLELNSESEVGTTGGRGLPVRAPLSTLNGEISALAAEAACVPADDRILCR

ID1 mRNA = experiment: qRT-PCR for ID1 in HCT116 cells; format: cell-based, human; conditions: HCT116, 40 μM, 24 hours
How it was run: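 ID1 transcript measured by qRT-PCR after treatment, using validated QuantiTect primer sets with GAPDH as reference. Fold change was calculated by the delta-delta CT method.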

HUVECs [4] = experiment: HUVEC scratch assay; format: cell-based, human; conditions: 0–40 μM, 24 h
How it was run: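 HUVECs grown on 0.1% fibronectin-coated wells to confluence over 24 h. They were then serum-starved for 4 h in endothelial basal medium and scratched with a pipette tip to create a cell-free zone before exposure to the test compound.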

HUVECs [5] = experiment: HUVEC cell branching assay on matrigel; format: cell-based, human; conditions: 0–40 μM, 18–20 h on matrigel, vs vehicle, p < 0.05
How it was run: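 HUVECs (80,000 per well) in EGM-2 containing the test compound at the indicated concentration were plated on Matrigel pre-solidified for 30 min at 37°C. After 18–20 h, media was removed and wells were fixed in 10% buffered formalin for 15 min. Tubes were imaged by inverted microscope at 10x. Nodes, junctions, meshes and total branching length were scored by Angiogenesis Analyzer, n = 4 per concentration, Wilcoxon test.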

4T1 cells = experiment: 4T1 cell-based IC50; conditions: Mus musculus, 4T1, 24 h
How it was run: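 4T1 cells exposed to 0–20 µM test compound for 24 h. Whole-cell lysates were immunoblotted for Id1. Band intensities were read on 700/800 nm infrared channels, blank-subtracted and normalised to tubulin, and IC50 was taken from these blots.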

Id1 (59–104) = molecular target: T5, Id1 (59–104) (Mus musculus, UniProt P20067); experiment: UV crosslinking of AGX51-XL2 to purified Id1 and mass spectrometry; format: binding; conditions: 10-fold excess of AGX51
T5 sequence (P20067 59-104): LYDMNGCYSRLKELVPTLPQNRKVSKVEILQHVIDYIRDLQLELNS
How it was run: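 Purified Id1 (aa 59–104, 1 µg) was mixed in the dark with 19.7 ng of a benzophenone photoreactive test-compound analog in DMSO and UV-irradiated for 20 min, with a no-UV control. Samples were run in the dark on a 15% denaturing gel and silver stained. Bands were excised for mass spectrometry.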

[6] = molecular target: T6, NanoLuc luciferase ID1 fusion protein (Homo sapiens, UniProt P41134); experiment: NanoBRET target engagement assay in permeabilized 293T cells; format: binding; conditions: 2 μM AGX51 tracer, 0–60 μM competitor, 50 μg/mL digitonin
T6 sequence (P41134 1-155): T1 sequence (P41134 1-155)
How it was run: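 293T cells transfected with an N-terminal NanoLuc–ID1 fusion construct and plated 24 h later. Cells received 2 µM fluorescent tracer plus 0–60 µM competitor, then were permeabilised with digitonin (50 µg/mL). NanoBRET Nano-Glo substrate was added and the BRET ratio read, following the kit protocol for intracellular target engagement.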

Q: With `CCC(=O)N(CCC(c1ccc2c(c1)OCO2)c1ccccc1OC)Cc1ccccc1` (stereo not drawn) [AGX51, N-(3-(benzo[d][1,3]dioxol-5-yl)-3-(2-methoxyphenyl)propyl)-N-benzylpropionamide] as the compound, how does the “concentration at which a significant decrease in ID1 protein levels was observed” value (ID1 [1]) read?
A: 10 µM

Q: What about the “Cyclin D1 levels” value (Cyclin D1) of the same compound?
A: reduction in Cyclin D1 levels

Q: What about the half-life ([2]; male, BALB/c, mouse, eye, ip, 30 mg/kg) of the same compound?
A: 3.7 h

Q: What about the “maximum concentration in the eye” value ([2]; mice, i.p. 30 mg/kg, after 30 min) of the same compound?
A: ~ 4 ng/eye

Q: And the “interaction with E47 (CD)” value (E47)?
A: no evidence of an interaction

Q: And the “effect on Id3 secondary structure (CD)” value (Id3)?
A: small but reproducible effect

Q: And the “E protein binding in cell lysates” value (E protein binding)?
A: small increase in E protein binding

Q: And the cell cycle effect (HCT116 cells)?
A: G0/G1 growth arrest

Q: What about the “effect on Id1 secondary structure (CD spectra)” value (Id1 [3]) of the same compound?
A: significant alteration in the 2° structure of Id1

Q: And the “ID1 mRNA levels” value (ID1 mRNA)?
A: increase in ID1 mRNA levels

Q: What about the “HUVEC migration after scratch” value (HUVECs [4]) of the same compound?
A: significantly impaired HUVEC migration

Q: What about the “vascular branching (nodes, junctions, meshes, total branching length)” value (HUVECs [5]) of the same compound?
A: significantly impaired in a dose-dependent manner

Q: What about the IC50 (4T1 cells) of the same compound?
A: 26.7 µM

Q: What about the “AGX51-XL2 binding to Id1 in the presence of competitor” value (Id1 (59–104)) of the same compound?
A: significant decrease in AGX51-XL2 binding to Id1

Q: And the “competition with the AGX51 tracer (BRET ratio)” value [6]?
A: able to compete the AGX51 tracer
